Among the data in ChEMBL document CHEMBL1151266, “Cytotoxic principles from the formosan milkweed, Asclepias curassavica” (J Nat Prod, 2005) are IC50 values, retold here.

What is called IC50 is the concentration that gives 50% inhibition. Read a low IC50 as greater potency.

Common to all, as to type: functional, cell-based
The test system of one experiment is A549. The experiment is described as follows: Cytotoxicity against human A549 cells after 3 days by MTT assay. To be noted: A549, 72 h. An outline of the steps:
(§1)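 Freshly trypsinized cells seeded at 5000-10 000 per well; test agents added from DMSO stock. After 3 days in culture, attached cells incubated with MTT (0.5 mg/mL, 1 h), then solubilized in DMSO; absorbance read at 550 nm. IC50 taken as concentration reducing cell growth by 50%.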

Another experiment relates to MDA-MB-231. Nature of the experiment: Cytotoxicity against human MDA-MB-231 cells after 3 days by MTT assay. To be noted: MDA-MB-231, 72 h. Put shortly:
as §1

In another experiment the test system is MCF7. Nature of the experiment: Cytotoxicity against human MCF7 cells after 3 days by MTT assay. To be noted: MCF7, 72 h. Put shortly:
as §1
(Tetrazolium assays rely on reduction of a dye to a coloured formazan, in cell work by metabolically active cells.)

Another experiment deals with HepG2. Nature of the experiment: Cytotoxicity against human HepG2 cells after 3 days by MTT assay. To be noted: HepG2, 72 h. Put shortly: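 Freshly trypsinized cells seeded at 5000-10 000 per well; test agents added from DMSO stock. After 3 days in culture, attached cells incubated with MTT (0.5 mg/mL, 1 h), then solubilized in DMSO; absorbance read at 550 nm.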
The next experiment has as its system KB. Nature of the experiment: Cytotoxicity against human KB cells.

Converted amounts (≈) assume the structure as drawn.

As for `C[C@@H]1C[C@H](O)[C@]2(O)O[C@@H]3C[C@@]4(C=O)[C@@H](CC[C@@H]5[C@@H]4CC[C@]4(C)[C@@H](C6=CC(=O)OC6)C[C@@H](O)[C@]54O)C[C@H]3O[C@@H]2O1`, the IC50 with A549 amounted to 0.1 µg/mL (≈ 0.182 µM); in the experiment on MDA-MB-231, 0.98 µg/mL (≈ 1.79 µM); with MCF7, 0.48 µg/mL (≈ 0.875 µM); in the experiment on HepG2, 0.15 µg/mL (≈ 0.273 µM).

For the molecule `CC(=O)O[C@@H]1C[C@]2(O)[C@@H]3CC[C@H]4C[C@H]5O[C@@H]6O[C@H](C)C[C@H](O)[C@]6(O)O[C@@H]5C[C@]4(C=O)[C@H]3CC[C@]2(C)[C@H]1C1=CC(=O)OC1`, the IC50 amounted to 0.11 µg/mL (≈ 0.186 µM) in the experiment on A549, 0.49 µg/mL (≈ 0.83 µM) with MDA-MB-231, 0.28 µg/mL (≈ 0.474 µM) in the experiment on MCF7 and 0.39 µg/mL (≈ 0.66 µM) in the experiment with HepG2.

Turning to `CC(=O)O[C@H]1C[C@@H](C)O[C@H]2O[C@@H]3C[C@@H]4CC[C@@H]5[C@H](CC[C@]6(C)[C@@H](C7=CC(=O)OC7)[C@H](OC(C)=O)C[C@]56O)[C@@]4(C=O)C[C@H]3O[C@]21O`, the IC50 in the experiment on A549 worked out at 0.02 µg/mL (≈ 0.0316 µM); in the experiment on MDA-MB-231 it was 0.39 µg/mL (≈ 0.616 µM); in the experiment on MCF7 it was 0.17 µg/mL (≈ 0.269 µM); in the experiment with HepG2 it was 0.13 µg/mL (≈ 0.205 µM).

Regarding `CC(=O)O[C@H]1C[C@@H](C)O[C@H]2O[C@@H]3C[C@@H]4CC[C@@H]5[C@H](CC[C@]6(C)[C@@H](C7=CC(=O)OC7)[C@H](O)C[C@]56O)[C@@]4(C=O)C[C@H]3O[C@]21O`, the IC50 in the experiment with A549 was found to be 0.14 µg/mL (≈ 0.237 µM); in the experiment on MDA-MB-231 it was 1.52 µg/mL (≈ 2.57 µM); in the experiment with MCF7, 1 µg/mL (≈ 1.69 µM); with HepG2, 0.51 µg/mL (≈ 0.863 µM).

`C[C@@H]1C[C@@H](O)[C@]2(O)O[C@@H]3C[C@@]4(C=O)[C@@H](CC[C@@H]5[C@@H]4CC[C@]4(C)[C@@H](C6=CC(=O)OC6)C[C@@H](O)[C@]54O)C[C@H]3O[C@@H]2O1`: the IC50 in the experiment with A549 amounted to 0.07 µg/mL (≈ 0.128 µM); with MDA-MB-231 it was 0.45 µg/mL (≈ 0.82 µM); in the experiment on MCF7, 0.38 µg/mL (≈ 0.693 µM); in the experiment with HepG2, 0.16 µg/mL (≈ 0.292 µM).

For the molecule `CC(=O)O[C@H]1C[C@@H](C)O[C@H]2O[C@@H]3C[C@@H]4CC[C@@H]5[C@H](CC[C@]6(C)[C@@H](C7=CC(=O)OC7)CC[C@]56O)[C@@]4(C=O)C[C@H]3O[C@]21O` [ASCLEPIN], the IC50 with A549 stood at 0.01 µg/mL (≈ 0.0174 µM); with MDA-MB-231, 0.06 µg/mL (≈ 0.104 µM); with MCF7, 0.02 µg/mL (≈ 0.0348 µM); with HepG2, 0.05 µg/mL (≈ 0.087 µM).

Turning to `C[C@@H]1C[C@@H](O)[C@]2(O)O[C@@H]3C[C@@]4(C=O)[C@@H](CC[C@@H]5[C@@H]4CC[C@]4(C)[C@@H](C6=CC(=O)OC6)CC[C@]54O)C[C@H]3O[C@@H]2O1` [CALACTIN], the IC50 was 0.0029 µg/mL (≈ 0.00544 µM) in the experiment on A549, 0.03 µg/mL (≈ 0.0563 µM) in the experiment with MDA-MB-231, 0.01 µg/mL (≈ 0.0188 µM) in the experiment with MCF7 and 0.02 µg/mL (≈ 0.0375 µM) in the experiment on HepG2.

Regarding `C[C@@H]1C[C@H](O)[C@]2(O)O[C@@H]3C[C@@]4(C=O)[C@@H](CC[C@@H]5[C@@H]4CC[C@]4(C)[C@@H](C6=CC(=O)OC6)CC[C@]54O)C[C@H]3O[C@@H]2O1` [CALOTROPIN], the IC50 was determined as 0.02 µg/mL (≈ 0.0375 µM) in the experiment on A549; 0.16 µg/mL (≈ 0.3 µM) in the experiment with MDA-MB-231; 0.08 µg/mL (≈ 0.15 µM) in the experiment on MCF7; 0.11 µg/mL (≈ 0.207 µM) in the experiment with HepG2; 0.015 µg/mL (≈ 0.0282 µM) with KB.

With `C[C@]12CC[C@H](O)C[C@H]1CC[C@@H]1[C@@H]2CC[C@]2(C)[C@@H](C3=CC(=O)OC3)CC[C@]12O` [DIGITOXIGENIN], the IC50 was determined as 0.24 µg/mL (≈ 0.641 µM) in the experiment on A549, 1.9 µg/mL (≈ 5.07 µM) in the experiment on MDA-MB-231, 1.69 µg/mL (≈ 4.51 µM) in the experiment on MCF7 and 0.12 µg/mL (≈ 0.32 µM) in the experiment with HepG2.

On to `COc1cccc2c1C(=O)c1c(O)c3c(c(O)c1C2=O)C[C@@](O)(C(=O)CO)C[C@@H]3O[C@H]1C[C@H](N)[C@H](O)[C@H](C)O1` [DOXORUBICIN], for which the IC50 in the experiment with A549 stood at 0.79 µg/mL (≈ 1.45 µM); in the experiment on MCF7, 0.56 µg/mL (≈ 1.03 µM).

For `C[C@@H]1CC(=O)[C@]2(O)O[C@@H]3C[C@@]4(C=O)[C@@H](CC[C@@H]5[C@@H]4CC[C@]4(C)[C@@H](C6=CC(=O)OC6)CC[C@]54O)C[C@H]3O[C@@H]2O1` [USCHARIDIN], the IC50 in the experiment on A549 turned out to be 0.01 µg/mL (≈ 0.0188 µM); in the experiment with MDA-MB-231 it was 0.09 µg/mL (≈ 0.17 µM); with MCF7 it was 0.04 µg/mL (≈ 0.0754 µM); in the experiment with HepG2, 0.04 µg/mL (≈ 0.0754 µM).

Take `C[C@@H]1C[C@@]2(N=CCS2)[C@]2(O)O[C@@H]3C[C@@]4(C=O)[C@@H](CC[C@@H]5[C@@H]4CC[C@]4(C)[C@@H](C6=CC(=O)OC6)CC[C@]54O)C[C@H]3O[C@@H]2O1` [USCHARIN]: the IC50 with A549 worked out at 0.01 µg/mL (≈ 0.017 µM); in the experiment with MDA-MB-231, 0.1 µg/mL (≈ 0.17 µM); in the experiment on MCF7, 0.04 µg/mL (≈ 0.0681 µM); with HepG2, 1.1 µg/mL (≈ 1.87 µM).
